Assay results of several laboratories.
Lines come from different studies, so protocols differ.
MAOA: Amine oxidase [flavin-containing] A (MAOA, Homo sapiens, UniProt P21397)
ACE2: Angiotensin-converting enzyme 2 (ACE2, Homo sapiens, UniProt Q9BYF1)
USP2: Ubiquitin carboxyl-terminal hydrolase 2 (USP2, Homo sapiens, UniProt O75604)

| SMILES | target | test | setting | inhibition [%] |
| --- | --- | --- | --- | --- |
| CCOC(=O)c1ccc(OC(=O)CCCCCNC(=N)N)cc1 | Dipeptidyl peptidase 3 (DPP3, Homo sapiens, UniProt Q9NY33) | enzyme activity, inhibitor | 10 µM | 4 |
| CN(CCN1CCC(OC(=O)Nc2ccccc2-c2ccccc2)CC1)C(=O)c1ccc(CN2CCC(C(N)=O)CC2)cc1 | MAOA | enzyme activity, inhibitor | 1 µM | -2 |
| O=C(Nc1ccc([N+](=O)[O-])cc1[N+](=O)[O-])c1ccc2c(c1)OCO2 | MAOA | enzyme activity, inhibitor | 1 µM, 20 min | 44 |
| Nc1ncnc2c1ncn2[C@@H]1O[C@H](CNS(=O)(=O)c2ccc3ccccc3c2)[C@@H](O)[C@H]1O | Protein arginine N-methyltransferase 3 (PRMT3, Homo sapiens, UniProt O60678) | enzyme activity, inhibitor | 10 µM | -5 |
| COCc1c(-c2cc3cc(C)cc(OC)c3s2)c2c(N)ncnn2c1CN1CCNC(=O)C1 | MAOA | enzyme activity, inhibitor | 10 µM | -3 |
| CCN(CC)CCCC[C@H](NC(=O)[C@H](CC(C)C)NC(=O)[C@H](C)NC(=O)[C@H](Cc1ccccc1)NC(=O)c1ccc(C(C)(C)C)cc1)C(=O)N[C@@H](CO)C(=O)OC | Vasoactive intestinal polypeptide receptor 1 (VIPR1, Homo sapiens, UniProt P32241) | ligand displacement, radioligand | 10 µM | -9 |
| Cc1ncc(C)n2nc(/C=C/c3nc(N4CCCC4)cc(N4CCOCC4)n3)nc12 | ACE2 | enzyme activity, inhibitor | 10 µM | 11 |
| O=C(Nc1cccnn1)N1CCN([C@@H]2CCOc3cc(C(F)(F)F)ccc32)CC1 | ACE2 | enzyme activity, inhibitor | 20 µM | 3 |
| C#Cc1n[nH]c2c(-c3cn([C@@H](C)c4ccccc4)c(=O)[nH]c3=O)cc(F)cc12 | Focal adhesion kinase 1 (PTK2, Homo sapiens, UniProt Q05397) | enzyme activity, inhibitor | 0.1 µM | 3.8 |
| c1ccc(C(NCCNC(c2ccccc2)c2ccccc2)c2ccccc2)cc1 | MAOA | cell-free assay, inhibitor | 10 µM | 11 |
| C[C@@H]1CCCN1CCCCOc1ccc2occc(=O)c2c1 | MAOA | enzyme activity, inhibitor, fluorescence | 10 µM | 7 |
| CN(C)C(=O)COC(=O)Cc1ccc(OC(=O)c2ccc(NC(=N)N)cc2)cc1 | USP2 | enzyme activity, inhibitor | 10 µM | 1 |
| Cn1cc(-c2cc(F)cc(N3CCn4c(cc5c4CCCC5)C3=O)c2CO)cc(Nc2ccc(N3CCN(C4COC4)CC3)cn2)c1=O | Cyclin-dependent kinase 5, with p35 (CDK5, Homo sapiens, UniProt Q00535) | enzyme activity, inhibitor | 0.1 µM | 6 |
| N=C(N)c1ccc2cc(OC(=O)c3ccc(N=C(N)N)cc3)ccc2c1 | USP2 | enzyme activity, inhibitor | 10 µM | 0 |
| Cc1ccc2nc(N3C(=O)C(O)=C(C(=O)OC(C)(C)C)C3c3ccc(-c4ccc(Cl)cc4)o3)sc2c1 (centres unmarked) | UDP-N-acetylglucosamine 1-carboxyvinyltransferase (murA, Escherichia coli K-12, UniProt P0A749) | enzyme activity, inhibitor | 20 µM | 88 |
| CC(C)C[C@H](NC(=O)[C@H]1O[C@@H]1C(=O)O)C(=O)NCCCCN=C(N)N | Cathepsin S (CTSS, Homo sapiens, UniProt P25774) | enzyme activity, inhibitor | 50 nM | 81 |
| C#Cc1n[nH]c2c(-c3cn(C(C)c4ccccn4)c(=O)[nH]c3=O)cc(F)cc12 (centres unmarked) | High affinity nerve growth factor receptor (NTRK1, Homo sapiens, UniProt P04629) | enzyme activity, inhibitor | 1 µM | 13.1 |
